Screens: PubChem BioAssay, several laboratories
AI-2 QS mod – Vibrio harveyi AI-2 quorum sensing modulation | 300,000 tested, 0.4% active | activity change, % at 7.5 µM | Vibrio harveyi JMH597 AI-2 luminescence/OD600 ratio, 9 h; hits give low values; strain lacks LuxN and CqsS sensors; 0 = neutral-control median | AID 2094; in the data active = activity change below about -75%, passing the limit was not always enough;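 also: luminescence divided by OD600 gain over 9 h not by final OD600 alone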
MC4R barr agon – activates human MC4R beta-arrestin recruitment. P32245. U2OS MC4R beta-arrestin complementation, luminescence; percent of melanotan II response, DMSO zero. activation, % at 8.9 µM. 360,000 tested, 0.98% active;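 active = activation above a per-plate cutoff, the mean activation of sample wells on that plate plus 3 SD, cut at about 8% in these data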
MC4R antag cAMP – antagonists of human melanocortin 4 receptor (MC4R) | P32245 | MC4R-expressing cells, MTII-stimulated cAMP, LANCE TR-FRET | inhibition, % at 6.5 µM | 360,000 tested, 0.48% active;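 active = inhibition above its plate's cutoff, the mean of tested wells on that plate plus 3 SD, cut at about 29% in these data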;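 also: 0% = Melanotan II alone and 100% = Melanotan II plus saturating MCL0020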
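Assay system: U2OS-MC4R stable cell line; Also added: Melanotan II; Technique: Eu-cAMP/anti-cAMP TR-FRET, emission 671 nm; Times: 30-min compound, 1-h challenge, 1-h detection, room temperature.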
NTR1 agonist – activates human neurotensin receptor 1; P30989; NTR1-U2OS beta-arrestin-GFP spot imaging, agonist mode; activation, % at 20 µM; 330,000 tested, 0.17% active; AID 493036;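 active = activation at or above 40% of the spot to cytoplasm intensity ratio, with at least 20 cells analyzed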;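 also: 0% = DMSO without peptide and 100% = 100 nM NTR1 peptide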
Target sequence (P30989 whole entry, looked up): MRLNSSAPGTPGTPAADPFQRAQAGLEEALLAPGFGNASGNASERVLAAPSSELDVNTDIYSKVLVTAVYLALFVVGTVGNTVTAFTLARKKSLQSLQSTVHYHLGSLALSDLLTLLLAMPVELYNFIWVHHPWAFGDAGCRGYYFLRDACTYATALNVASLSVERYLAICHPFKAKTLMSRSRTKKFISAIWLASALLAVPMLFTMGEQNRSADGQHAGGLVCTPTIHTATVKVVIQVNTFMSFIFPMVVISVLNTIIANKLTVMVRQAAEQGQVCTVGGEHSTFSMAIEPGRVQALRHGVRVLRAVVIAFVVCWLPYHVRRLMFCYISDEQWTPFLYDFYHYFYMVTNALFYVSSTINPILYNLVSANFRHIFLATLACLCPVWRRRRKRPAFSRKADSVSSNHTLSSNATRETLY
cAMP nonselect – U2OS forskolin cAMP inhibition counter-screen. inhibition, % at 6.5 µM. 1,600 tested, 26% active. shares compounds with MC4R antag cAMP. parental U2OS, LANCE TR-FRET;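 active = mean inhibition over triplicates above the low-control well mean plus 3 SD, set per campaign, cut at about 13% in these data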;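 also: signal is single emission at 671 nm which falls as cellular cAMP rises; 0% = forskolin-stimulated wells and 100% = buffer without forskolin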
MC4R cAMP antag – human MC4R cAMP antagonism confirmation | shares compounds with MC4R antag cAMP | MC4R-expressing cells, MTII-stimulated cAMP, TR-FRET | inhibition, % at 6.5 µM | 1,600 tested, 27% active | AID 602195; in the data active = inhibition above about 29%;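 also: 0% = agonist stimulated wells alone and 100% = agonist stimulated wells plus saturating reference antagonist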
Active calls of the source: *; u = inconclusive; x = no result given. Most compounds without a hit are left out; they make up all but 1.8% or so of the library.

SMILES	AI-2 QS mod	MC4R barr agon	MC4R antag cAMP	NTR1 agonist	cAMP nonselect	MC4R cAMP antag
COc1cc2c(-c3ccc4[nH]ccc4c3)c(-c3ccc(C#N)cc3)oc(=O)c2cc1OC	x	-2.0	4.7	2.5	x	x
Cc1cc2nccc(-c3ccc(Cl)c([N+](=O)[O-])c3)n2n1	-1.2	1.2	40.9*	13.2	-10.7	28.8*
COc1ccc2c(c1)c(CC(=O)Nc1ccc(C(C)=O)cc1)c(C)n2C(=O)c1ccc(Cl)cc1	-7.9	-0.1	29.2*	-1.6	-0.4	7.3
CCc1cc(=O)oc2cc(C)cc(OCC(=O)C(C)(C)C)c12	-4.2	0.0	0.8	0.0	x	x
Cc1cc(C)nc(CCNC(=O)c2cc(COc3c(C)cccc3C)on2)n1	31.0	-0.1	-0.6	2.1	x	x
COC(=O)COc1ccc2c(=O)c(-c3ccccc3)coc2c1	17.1	-0.5	44.3*	4.7	28.3*	52.3*
CCOc1ccccc1NC(=O)c1nc(S(=O)(=O)Cc2ccccc2)ncc1Cl	10.7	-5.1	32.6*	10.6	5.4	-23.6
Cc1ccc(C)c(NC(=O)c2sc(Cl)nc2-c2ccccc2)c1	3.4	2.9	36.9*	11.3	15.2*	32.2*
O=C(/C=C/c1c(F)cccc1Cl)NCc1ccc2c(c1)OCO2	u	5.4	12.3	0.2	x	x
Cc1ccccc1CNC(=O)CN1C(=O)c2ccccc2S1(=O)=O	20.9	0.9	29.2*	-0.9	2.4	0.7
COC(=O)c1ccc2c(=O)n(Cc3ccco3)c(SCC(=O)Nc3ccccc3Cl)nc2c1	12.7	0.2	29.0*	7.7	-3.1	-4.9
CCOC(=O)c1c(C)oc2c1C(=O)c1ccccc1C2=O	16.4	-1.6	-7.6	-1.3	x	x
COc1cc(/C=N/NC(=O)c2cccnc2)ccc1OS(=O)(=O)c1ccc(C)cc1	25.8	-1.2	28.8*	-1.0	1.6	5.4
Cc1ccc2nc(NC(=O)CCNS(=O)(=O)c3cccs3)sc2c1	11.0	-0.3	2.6	-0.5	x	x
CCCC[C@@H]1CNCCN1CCc1cc(C(F)(F)F)cc(C(F)(F)F)c1	11.7	5.4	1.1	14.4	x	x
O=C(NCc1ccco1)C(c1ccccc1)N(C(=O)Cc1cccs1)c1cccnc1 (stereo not given)	21.4	-2.8	29.5*	0.0	-1.0	2.8
COC(=O)c1ccc(OC(=O)CS(=O)c2ccccc2[N+](=O)[O-])cc1 (stereo not given)	35.7	-2.4	25.3	-1.1	x	x
COc1cc(CNC(=O)C2CC(O)CN2C(=O)Nc2ccccc2)cc(OC)c1OC (stereo not given)	x	-1.5	1.9	x	x	x
CCn1c(C)nc2cc(C(=O)N/N=C(\C)c3ccc(OC)cc3O)ccc21	19.3	0.8	33.9*	x	4.4	0.6
O=C1CCCN1c1ccc(S(=O)(=O)Nc2cccnc2)cc1	5.9	-2.2	28.9*	0.3	-1.3	-5.5
CSCCC1NC(=O)N(CC(=O)Nc2c(C(C)C)cccc2C(C)C)C1=O (stereo not given)	-3.9	-0.9	-5.4	-0.2	x	x
Cc1c(Cc2ccccc2)c(=O)oc2cc(OC(C)C(=O)NCC3CCC(C(=O)O)CC3)c(Cl)cc12 (stereo not given)	13.3	1.0	3.9	-2.0	x	x
C[C@@H]1CN([C@@H](C)CO)C(=O)CCCn2nncc2CO[C@H]1CN(C)Cc1cccnc1	x	1.1	28.5*	x	-4.4	-18.8
Cc1ccc(C(=O)C(C)OC(=O)c2cc3cc([N+](=O)[O-])ccc3oc2=O)cc1 (stereo not given)	18.2	-3.3	33.4*	4.7	7.8	13.5
COc1ccc(-c2cc(-c3cc(OC)ccc3O)[nH]n2)cc1	17.5	4.5	-3.0	4.2	x	x
SMILES	AI-2 QS mod	MC4R barr agon	MC4R antag cAMP	NTR1 agonist	cAMP nonselect	MC4R cAMP antag
CCOC(=O)/C=C/C(=O)Nc1ccc(Oc2ccccc2)cc1	-33.3	-0.6	45.7*	1.7	28.4*	53.1*
COc1cc([N+](=O)[O-])ccc1NC(=S)NC(=O)CC(C)(C)C	32.8	-2.5	30.3*	3.8	6.0	32.3*
COc1ccc(C(NC(=O)c2c(F)c(F)c(F)c(F)c2F)c2ccccc2)cc1 (stereo not given)	35.6	0.3	72.2*	2.0	56.9*	87.9*
O=C(NCc1ccccc1Cl)c1ccc2nc([C@@H]3O[C@H](CO)[C@@H](O)[C@H]3O)[nH]c2c1	x	-2.3	-1.1	x	x	x
COc1cc([N+](=O)[O-])ccc1NC(=O)Nc1cnccn1	13.9	1.4	19.7	-0.2	x	x
Cc1noc(C)c1CSCC(=O)Nc1ccc(S(=O)(=O)C(F)F)cc1	19.9	-2.4	8.2	-0.4	x	x
OCCC1CN(Cc2ccccn2)CCN1C1CCCC1 (stereo not given)	-3.9	-0.1	37.5*	-0.2	21.4*	9.0
COc1cccc(CN2CCC(C(=O)Nc3ccc(-c4cccc(C)c4)cc3)CC2)c1O	24.9	2.3	0.4	12.8	x	x
O=C1CSC(c2cccnc2)N1Cc1cccnc1 (stereo not given)	11.5	0.2	29.4*	0.9	3.1	11.8
CCOCCCNCc1cc(Cl)cc(Cl)c1OCC	0.2	0.3	31.4*	1.8	1.4	11.8
COC(=O)c1ccc(C2c3[nH]c4ccccc4c3C[C@H]3C(=O)N(C4CCN(Cc5ccccc5)CC4)CC(=O)N23)cc1 (stereo not given in full)	9.9	-0.9	36.9*	3.2	5.8	22.4
CC(C)CCn1nc(C(=O)Nc2nc3c(s2)CCCC3)c2ccccc2c1=O	-3.1	3.6	33.0*	6.2	-0.6	13.9
COc1cc(CN2CCCC(N3CCN(c4ccc(F)cc4)CC3)C2)ccc1F (stereo not given)	6.5	0.9	30.3*	2.5	0.3	4.6
Cc1ccc(C)c(S(=O)(=O)N2CCN(C(=O)CCNS(=O)(=O)c3ccccc3)CC2)c1	15.1	-0.3	21.2	0.3	x	x
CC(C)OC(=O)CNc1n[nH]c(=S)[nH]c1=O	2.1	-0.3	40.8*	x	2.9	13.0
CC1(C(=O)NS(=O)(=O)c2ccccc2Cl)CCN1C(=O)Cc1cc(F)ccc1F (stereo not given)	x	-0.8	0.6	x	x	x
COc1ccc(-c2c(-c3cc(OC)cc(OC)c3)n(C)c3ccc(-c4ccc(N(C)C)nc4)cc23)cc1	x	-1.2	8.6	2.1	x	x
CCC1=NN(S(=O)(=O)c2ccc(C)cc2)C(O)(C(F)(F)F)C1 (stereo not given)	1.2	1.2	29.1*	-0.6	-1.8	-7.0
CN1C(=O)C(=O)/C(=C(/O)c2ccc(Br)cc2)C1c1ccccc1F (stereo not given)	0.2	0.3	0.8	-0.2	x	x
NC(=O)c1ccc(NCC2COc3ccccc3O2)c([N+](=O)[O-])c1 (stereo not given)	19.7	-0.8	36.1*	1.7	-1.7	-3.1
COc1ccc(Nc2nc(N)c([N+](=O)[O-])c(NCCO)n2)cc1	16.2	-0.3	0.1	-1.9	x	x
